ChEMBL document CHEMBL1127395, “Synthesis and antimicrobial activity of novel 3-[(aminopyrimidiniumyl)thio]methyl cephalosporins” (1994)
Values after ≈ are worked out from the molar mass of the structure shown.

Experiments:
Pseudomonas aeruginosa [1] = experiment: In vitro minimum inhibitory concentration for Pseudomonas aeruginosa (ATCC-27853) by agar dilution method; assay type: functional; details: Pseudomonas aeruginosa; read-out: MIC
Summary of the method: (§1)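 Two-fold serial dilutions of each compound dispersed in Mueller-Hinton agar; plates spot-inoculated with 2 μL of standard test strain at 10^7 CFU/mL, incubated 37 °C for 20 h; MIC read as lowest concentration inhibiting growth.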

Proteus vulgaris = experiment: In vitro minimum inhibitory concentration for Proteus vulgaris (ATCC-6059) by agar dilution method; assay type: functional; details: Proteus vulgaris; read-out: MIC; summary of the method: as §1
Klebsiella aerogenes = experiment: In vitro minimum inhibitory concentration for Enterobacter aerogenes (ATCC-29751) by agar dilution method; assay type: functional; details: Klebsiella aerogenes; read-out: MIC; summary of the method: as §1
[2] = tested on: Staphylococcus epidermidis; experiment: In vitro minimum inhibitory concentration for Staphylococcus epidermidis (ATCC-12228) by agar dilution method; assay type: functional; details: Staphylococcus epidermidis; read-out: MIC; summary of the method: as §1
Citrobacter freundii = experiment: In vitro minimum inhibitory concentration for Citrobacter freundii (ATCC-8090) by agar dilution method; assay type: functional; details: Citrobacter freundii; read-out: MIC; summary of the method: as §1
Staphylococcus aureus = experiment: In vitro minimum inhibitory concentration for Staphylococcus aureus (ATCC 6538p) by agar dilution method; assay type: functional; details: Staphylococcus aureus, ATCC 6538p; read-out: MIC; summary of the method: as §1
Enterobacter cloacae = experiment: In vitro minimum inhibitory concentration for Enterobacter cloacae (ATCC-27508) by agar dilution method; assay type: functional; details: Enterobacter cloacae; read-out: MIC; summary of the method: as §1
Klebsiella pneumoniae = experiment: In vitro minimum inhibitory concentration for Klebsiella pneumoniae (ATCC-10031) by agar dilution method; assay type: functional; details: Klebsiella pneumoniae; read-out: MIC
Serratia marcescens = experiment: In vitro minimum inhibitory concentration for Serratia marcescens (ATCC-27117) by agar dilution method; assay type: functional; details: Serratia marcescens; read-out: MIC; summary of the method: as §1
Escherichia coli = experiment: In vitro minimum inhibitory concentration for Escherichia coli (ATCC-10536) by agar dilution method; assay type: functional; details: Escherichia coli; read-out: MIC; summary of the method: as §1
Pseudomonas aeruginosa [3] = experiment: In vitro minimum inhibitory concentration for Pseudomonas aeruginosa (ATCC 10145) by agar dilution method; assay type: functional; summary of the method: as §1
Salmonella typhimurium = experiment: In vitro minimum inhibitory concentration for Salmonella Typhimurium (ATCC-14028) by agar dilution method; assay type: functional, Salmonella enterica subsp. enterica serovar Typhimurium; details: Salmonella enterica; read-out: MIC; summary of the method: as §1

Structure (SMILES)	MIC (Pseudomonas aeruginosa [1])	MIC (Proteus vulgaris)	MIC (Klebsiella aerogenes)	MIC [2]	MIC (Citrobacter freundii)	MIC (Staphylococcus aureus)	MIC (Enterobacter cloacae)	MIC (Klebsiella pneumoniae)	MIC (Serratia marcescens)	MIC (Escherichia coli)	MIC (Pseudomonas aeruginosa [3])	MIC (Salmonella typhimurium)
Cc1cc(C)nc(SCC2=C(C(=O)O)N3C(=O)C(NC(=O)/C(=N\OC(C)(C)C(=O)O)c4cnc(N)s4)C3SC2)n1 (stereo not given)	32 µg/mL (≈ 52.7 µM)	0.25 µg/mL (≈ 0.411 µM)	8 µg/mL (≈ 13.2 µM)	8 µg/mL (≈ 13.2 µM)	0.5 µg/mL (≈ 0.823 µM)	32 µg/mL (≈ 52.7 µM)	0.5 µg/mL (≈ 0.823 µM)	0.5 µg/mL (≈ 0.823 µM)	2 µg/mL (≈ 3.29 µM)	0.5 µg/mL (≈ 0.823 µM)	64 µg/mL (≈ 105 µM)	4 µg/mL (≈ 6.58 µM)
CC(C)(O/N=C(\C(=O)NC1C(=O)N2C(C(=O)O)=C(CSc3nccc(N)n3)CSC12)c1cnc(N)s1)C(=O)O (stereo not given)	8 µg/mL (≈ 13.5 µM)	0.063 µg/mL (≈ 0.106 µM)	8 µg/mL (≈ 13.5 µM)	16 µg/mL (≈ 26.9 µM)	1 µg/mL (≈ 1.68 µM)	32 µg/mL (≈ 53.8 µM)	0.5 µg/mL (≈ 0.841 µM)	0.5 µg/mL (≈ 0.841 µM)	1 µg/mL (≈ 1.68 µM)	1 µg/mL (≈ 1.68 µM)	16 µg/mL (≈ 26.9 µM)	1 µg/mL (≈ 1.68 µM)
CC(C)(O/N=C(\C(=O)NC1C(=O)N2C(C(=O)[O-])=C(CSc3nc(N)cc(N)[n+]3C3CC3)CSC12)c1cnc(N)s1)C(=O)O (stereo not given)	2 µg/mL (≈ 3.08 µM)	0.13 µg/mL (≈ 0.2 µM)	2 µg/mL (≈ 3.08 µM)	2 µg/mL (≈ 3.08 µM)	0.13 µg/mL (≈ 0.2 µM)	4 µg/mL (≈ 6.16 µM)	0.03 µg/mL (≈ 0.0462 µM)	0.06 µg/mL (≈ 0.0923 µM)	0.25 µg/mL (≈ 0.385 µM)	0.13 µg/mL (≈ 0.2 µM)	4 µg/mL (≈ 6.16 µM)	0.5 µg/mL (≈ 0.77 µM)
Cc1cc(C)[n+](C)c(SCC2=C(C(=O)[O-])N3C(=O)C(NC(=O)/C(=N\OC(C)(C)C(=O)O)c4cnc(N)s4)C3SC2)n1 (stereo not given)	4 µg/mL (≈ 6.43 µM)	0.06 µg/mL (≈ 0.0965 µM)	4 µg/mL (≈ 6.43 µM)	8 µg/mL (≈ 12.9 µM)	0.25 µg/mL (≈ 0.402 µM)	8 µg/mL (≈ 12.9 µM)	0.06 µg/mL (≈ 0.0965 µM)	0.13 µg/mL (≈ 0.209 µM)	0.25 µg/mL (≈ 0.402 µM)	0.13 µg/mL (≈ 0.209 µM)	4 µg/mL (≈ 6.43 µM)	0.5 µg/mL (≈ 0.804 µM)
CC(C)(O/N=C(\C(=O)NC1C(=O)N2C(C(=O)[O-])=C(CSc3nc(N)cc(N)[n+]3N)CSC12)c1cnc(N)s1)C(=O)O (stereo not given)	1 µg/mL (≈ 1.6 µM)	0.02 µg/mL (≈ 0.032 µM)	1 µg/mL (≈ 1.6 µM)	2 µg/mL (≈ 3.2 µM)	0.06 µg/mL (≈ 0.096 µM)	4 µg/mL (≈ 6.4 µM)	0.02 µg/mL (≈ 0.032 µM)	0.06 µg/mL (≈ 0.096 µM)	0.06 µg/mL (≈ 0.096 µM)	0.06 µg/mL (≈ 0.096 µM)	1 µg/mL (≈ 1.6 µM)	0.13 µg/mL (≈ 0.208 µM)
CCn1cc[n+]2c(SCC3=C(C(=O)[O-])N4C(=O)C(NC(=O)/C(=N\OC(C)(C)C(=O)O)c5cnc(N)s5)C4SC3)nc(N)cc12 (stereo not given)	2 µg/mL (≈ 3.02 µM)	0.06 µg/mL (≈ 0.0907 µM)	2 µg/mL (≈ 3.02 µM)	2 µg/mL (≈ 3.02 µM)	0.06 µg/mL (≈ 0.0907 µM)	4 µg/mL (≈ 6.04 µM)	0.02 µg/mL (≈ 0.0302 µM)	0.06 µg/mL (≈ 0.0907 µM)	0.13 µg/mL (≈ 0.196 µM)	0.06 µg/mL (≈ 0.0907 µM)	4 µg/mL (≈ 6.04 µM)	0.13 µg/mL (≈ 0.196 µM)
C[n+]1ccc(N)nc1SCC1=C(C(=O)[O-])N2C(=O)C(NC(=O)/C(=N\OC(C)(C)C(=O)O)c3cnc(N)s3)C2SC1 (stereo not given)	1 µg/mL (≈ 1.64 µM)	0.06 µg/mL (≈ 0.0986 µM)	1 µg/mL (≈ 1.64 µM)	2 µg/mL (≈ 3.29 µM)	0.03 µg/mL (≈ 0.0493 µM)	4 µg/mL (≈ 6.57 µM)	< 0.008 µg/mL	0.03 µg/mL (≈ 0.0493 µM)	0.06 µg/mL (≈ 0.0986 µM)	0.03 µg/mL (≈ 0.0493 µM)	2 µg/mL (≈ 3.29 µM)	0.13 µg/mL (≈ 0.214 µM)
C[n+]1cc(Cc2ccccc2)c(N)nc1SCC1=C(C(=O)[O-])N2C(=O)C(NC(=O)/C(=N\OC(C)(C)C(=O)O)c3cnc(N)s3)C2SC1 (stereo not given)	8 µg/mL (≈ 11.4 µM)	0.5 µg/mL (≈ 0.716 µM)	1 µg/mL (≈ 1.43 µM)	2 µg/mL (≈ 2.86 µM)	0.06 µg/mL (≈ 0.0859 µM)	8 µg/mL (≈ 11.4 µM)	0.03 µg/mL (≈ 0.0429 µM)	0.06 µg/mL (≈ 0.0859 µM)	0.5 µg/mL (≈ 0.716 µM)	0.25 µg/mL (≈ 0.358 µM)	16 µg/mL (≈ 22.9 µM)	0.5 µg/mL (≈ 0.716 µM)
CC(C)(O/N=C(\C(=O)NC1C(=O)N2C(C(=O)[O-])=C(CSc3nc(N)c4c([n+]3N)CCC4)CSC12)c1cnc(N)s1)C(=O)O (stereo not given)	2 µg/mL (≈ 3.08 µM)	0.06 µg/mL (≈ 0.0923 µM)	0.25 µg/mL (≈ 0.385 µM)	2 µg/mL (≈ 3.08 µM)	0.03 µg/mL (≈ 0.0462 µM)	4 µg/mL (≈ 6.16 µM)	0.02 µg/mL (≈ 0.0308 µM)	0.06 µg/mL (≈ 0.0923 µM)	0.13 µg/mL (≈ 0.2 µM)	0.06 µg/mL (≈ 0.0923 µM)	2 µg/mL (≈ 3.08 µM)	0.13 µg/mL (≈ 0.2 µM)
Cc1c(N)nc(SCC2=C(C(=O)[O-])N3C(=O)C(NC(=O)/C(=N\OC(C)(C)C(=O)O)c4cnc(N)s4)C3SC2)[n+]2ncn(C)c12 (stereo not given)	2 µg/mL (≈ 3.02 µM)	0.06 µg/mL (≈ 0.0905 µM)	1 µg/mL (≈ 1.51 µM)	2 µg/mL (≈ 3.02 µM)	0.06 µg/mL (≈ 0.0905 µM)	8 µg/mL (≈ 12.1 µM)	0.02 µg/mL (≈ 0.0302 µM)	0.06 µg/mL (≈ 0.0905 µM)	0.25 µg/mL (≈ 0.377 µM)	0.13 µg/mL (≈ 0.196 µM)	4 µg/mL (≈ 6.04 µM)	0.25 µg/mL (≈ 0.377 µM)
COc1cc(N)nc(SCC2=C(C(=O)[O-])N3C(=O)C(NC(=O)/C(=N\OC(C)(C)C(=O)O)c4cnc(N)s4)C3SC2)[n+]1C (stereo not given)	2 µg/mL (≈ 3.13 µM)	0.13 µg/mL (≈ 0.204 µM)	4 µg/mL (≈ 6.26 µM)	1 µg/mL (≈ 1.57 µM)	0.13 µg/mL (≈ 0.204 µM)	4 µg/mL (≈ 6.26 µM)	0.02 µg/mL (≈ 0.0313 µM)	0.06 µg/mL (≈ 0.0939 µM)	0.25 µg/mL (≈ 0.391 µM)	0.06 µg/mL (≈ 0.0939 µM)	4 µg/mL (≈ 6.26 µM)	0.25 µg/mL (≈ 0.391 µM)
Cc1cccc(C)c1-[n+]1c(N)cc(N)nc1SCC1=C(C(=O)[O-])N2C(=O)C(NC(=O)/C(=N\OC(C)(C)C(=O)O)c3cnc(N)s3)C2SC1 (stereo not given)	4 µg/mL (≈ 5.6 µM)	0.5 µg/mL (≈ 0.7 µM)	2 µg/mL (≈ 2.8 µM)	2 µg/mL (≈ 2.8 µM)	1 µg/mL (≈ 1.4 µM)	4 µg/mL (≈ 5.6 µM)	0.25 µg/mL (≈ 0.35 µM)	0.25 µg/mL (≈ 0.35 µM)	2 µg/mL (≈ 2.8 µM)	0.5 µg/mL (≈ 0.7 µM)	8 µg/mL (≈ 11.2 µM)	2 µg/mL (≈ 2.8 µM)
C[n+]1cccnc1SCC1=C(C(=O)[O-])N2C(=O)C(NC(=O)/C(=N\OC(C)(C)C(=O)O)c3cnc(N)s3)C2SC1 (stereo not given)	8 µg/mL (≈ 13.5 µM)	0.13 µg/mL (≈ 0.219 µM)	16 µg/mL (≈ 27 µM)	64 µg/mL (≈ 108 µM)	8 µg/mL (≈ 13.5 µM)	128 µg/mL (≈ 216 µM)	0.25 µg/mL (≈ 0.421 µM)	0.5 µg/mL (≈ 0.842 µM)	2 µg/mL (≈ 3.37 µM)	1 µg/mL (≈ 1.68 µM)	8 µg/mL (≈ 13.5 µM)	1 µg/mL (≈ 1.68 µM)
C[n+]1c(O)cc(O)nc1SCC1=C(C(=O)[O-])N2C(=O)C(NC(=O)/C(=N\OC(C)(C)C(=O)O)c3cnc(N)s3)C2SC1 (stereo not given)	16 µg/mL (≈ 25.6 µM)	0.5 µg/mL (≈ 0.799 µM)	16 µg/mL (≈ 25.6 µM)	> 128 µg/mL	4 µg/mL (≈ 6.39 µM)	> 128 µg/mL	1 µg/mL (≈ 1.6 µM)	2 µg/mL (≈ 3.2 µM)	16 µg/mL (≈ 25.6 µM)	4 µg/mL (≈ 6.39 µM)	32 µg/mL (≈ 51.1 µM)	16 µg/mL (≈ 25.6 µM)
C/C=C/[n+]1c(N)cc(N)nc1SCC1=C(C(=O)[O-])N2C(=O)C(NC(=O)/C(=N\OC(C)(C)C(=O)O)c3cnc(N)s3)C2SC1 (stereo not given)	2 µg/mL (≈ 3.08 µM)	0.06 µg/mL (≈ 0.0923 µM)	2 µg/mL (≈ 3.08 µM)	2 µg/mL (≈ 3.08 µM)	0.13 µg/mL (≈ 0.2 µM)	4 µg/mL (≈ 6.16 µM)	0.03 µg/mL (≈ 0.0462 µM)	0.06 µg/mL (≈ 0.0923 µM)	0.13 µg/mL (≈ 0.2 µM)	0.13 µg/mL (≈ 0.2 µM)	2 µg/mL (≈ 3.08 µM)	0.25 µg/mL (≈ 0.385 µM)
